From ChEMBL document CHEMBL3632508, “Discovery of α-mangostin as a novel competitive inhibitor against mutant isocitrate dehydrogenase-1” (Bioorg Med Chem Lett, 2015)

Columns and labels:
[1] = system: Isocitrate dehydrogenase [NADP] cytoplasmic (Homo sapiens), O75874 [R132H]; test: Inhibition of human IDH1 R132H mutant expressed in IPTG-induced Escherichia coli BL21 cells assessed as oxidation of NADPH to NADP+ after 5 mins by spectrophotometry; design: concentration or dose not given beside the values
[2] = target: Isocitrate dehydrogenase [NADP] cytoplasmic (Homo sapiens) (UniProt O75874); test: Inhibition of human IDH1 expressed in IPTG-induced Escherichia coli BL21 cells assessed as reduction of NADP+ to NADPH after 5 mins by spectrophotometry; design: concentration or dose not given beside the values
[3] = target: Isocitrate dehydrogenase [NADP] cytoplasmic (Homo sapiens, UniProt O75874, R132H); test: Competitive inhibition of IDH1-R132H mutant (unknown origin) using a-ketoglutarate and NADPH as substrate by steady state kinetic analysis
Method in brief: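 IDH1-R132H in buffer of 150 mM NaCl, 20 mM Tris–Cl pH 7.5, 10 mM MnCl₂, 150 μM β-NADPH, 0.03% (w/v) BSA; α-ketoglutarate varied to reach maximal activity; steady-state kinetic parameters fitted with an enzyme kinetics module.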

Sequence of Isocitrate dehydrogenase [NADP] cytoplasmic (Homo sapiens), O75874 [R132H] (O75874 whole entry R132H): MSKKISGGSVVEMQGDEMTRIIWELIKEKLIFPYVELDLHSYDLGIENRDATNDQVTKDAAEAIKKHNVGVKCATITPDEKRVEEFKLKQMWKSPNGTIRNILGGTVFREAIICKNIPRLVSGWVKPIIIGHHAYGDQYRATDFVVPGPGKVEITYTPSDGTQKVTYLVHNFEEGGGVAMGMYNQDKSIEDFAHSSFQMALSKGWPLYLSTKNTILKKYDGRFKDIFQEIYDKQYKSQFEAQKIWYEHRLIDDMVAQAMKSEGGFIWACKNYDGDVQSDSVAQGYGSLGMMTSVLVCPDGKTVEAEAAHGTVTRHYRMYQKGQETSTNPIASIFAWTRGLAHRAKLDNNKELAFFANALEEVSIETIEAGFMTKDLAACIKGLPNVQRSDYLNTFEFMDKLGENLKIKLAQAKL
Sequence of Isocitrate dehydrogenase [NADP] cytoplasmic (O75874 2-414 R132H limits assumed): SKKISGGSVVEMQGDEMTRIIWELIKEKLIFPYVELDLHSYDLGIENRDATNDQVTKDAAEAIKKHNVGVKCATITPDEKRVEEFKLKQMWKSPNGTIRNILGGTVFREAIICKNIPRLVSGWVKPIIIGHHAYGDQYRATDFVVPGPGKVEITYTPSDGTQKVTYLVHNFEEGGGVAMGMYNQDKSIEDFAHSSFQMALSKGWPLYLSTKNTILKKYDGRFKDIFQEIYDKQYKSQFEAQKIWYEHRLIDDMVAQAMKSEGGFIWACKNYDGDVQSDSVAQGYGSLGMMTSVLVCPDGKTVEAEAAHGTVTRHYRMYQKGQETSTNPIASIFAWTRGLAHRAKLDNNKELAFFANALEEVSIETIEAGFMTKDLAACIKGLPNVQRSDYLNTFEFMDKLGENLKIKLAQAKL
Sequence of Isocitrate dehydrogenase [NADP] cytoplasmic (Homo sapiens) (O75874 whole entry): as the sequence (O75874 whole entry R132H) above, with H132R counted along it

Structure (SMILES)	Activity [1]	Activity [2]	Ki [3]	Ki ([3]; read-out: Ki)
CC[C@H](/C=C/[C@@H](C)[C@H]1CC[C@H]2[C@@H]3CC=C4C[C@@H](O)CC[C@]4(C)[C@H]3CC[C@]12C)C(C)C	101%	111%		
COc1c(O)cc2oc3cc(O)c4c(c3c(=O)c2c1CC=C(C)C)OC(C)(C)CC4	106%	100%		
CC(C)=CCC[C@](C)(O[C@@H]1O[C@H](CO[C@@H]2O[C@H](CO)[C@@H](O)[C@H](O)[C@H]2O)[C@@H](O)[C@H](O)[C@H]1O)[C@H]1CC[C@]2(C)[C@@H]1[C@H](O)C[C@@H]1[C@@]3(C)CC[C@H](O[C@@H]4O[C@H](CO)[C@@H](O)[C@H](O)[C@H]4O[C@@H]4O[C@H](CO)[C@@H](O)[C@H](O)[C@H]4O)C(C)(C)[C@@H]3CC[C@]12C	105%	117%		
COc1c(O)cc2oc3cc4c(c(O)c3c(=O)c2c1CC=C(C)C)C=CC(C)(C)O4	98.7%	109%		
COc1ccc(C(=O)O[C@H]2[C@@H]3C=CO[C@@H](O[C@@H]4O[C@H](CO)[C@@H](O)[C@H](O)[C@H]4O)[C@@H]3[C@@]3(CO)O[C@@H]23)cc1O	103%	102%		
O=c1c(O)c(-c2ccccc2)oc2cc(O)cc(O)c12	95%	89.1%		
O=c1c(O)c(-c2ccc(O)cc2)oc2cc(O)cc(O)c12	112%	104%		
CCN(CC)C(=O)Oc1cc2oc3cc(O)c(CC=C(C)C)c(O)c3c(=O)c2c(CC=C(C)C)c1OC			Not Active	
O=C(/C=C/c1ccc(O)cc1)c1ccc(O)cc1O	98.1%	94.6%		
O=c1c(O)c(-c2cc(O)c(O)c(O)c2)oc2cc(O)cc(O)c12	93.2%	95.5%		
O=C(/C=C/c1ccccc1)NCCCCNC(=O)c1ccc(O)cc1	106%	100%		
CC(C)=CCOc1c2occc2cc2ccc(=O)oc12	102%	99%		
O=c1cc(-c2ccc(O)c(O)c2)oc2cc(O)cc(O)c12	93.6%	96.8%		
C[C@@H](C(=O)O)[C@@]1(C)CC[C@H]2[C@@](C)(CC[C@@]3(C)[C@@H]4CC(C)(C)CC[C@]4(C)CC[C@]23C)[C@@H]1CC(=O)O	90.9%	108%		
CC(C)=CCc1c(O)cc2oc3cc(O)c(O)c(CC=C(C)C)c3c(=O)c2c1O				3.17 µM
C=CCc1cc(OC)c(O)c(OC)c1	104%	101%		
C=C(C)[C@@H]1CC[C@]2(C(=O)O)CC[C@]3(C)[C@H](CC[C@@H]4[C@@]5(C)CC[C@H](O)C(C)(C)[C@@H]5CC[C@]43C)[C@@H]12	112%	102%		
COc1ccc(/C=C/C(=O)O[C@H]2[C@@H]3C=CO[C@@H](O[C@@H]4O[C@H](CO)[C@@H](O)[C@H](O)[C@H]4O)[C@@H]3[C@@]3(CO)O[C@@H]23)cc1O	108%	107%		
COc1ccc(-c2cc(=O)c3c(O)cc(O[C@@H]4O[C@H](CO)[C@@H](O)[C@H](O)[C@H]4O)cc3o2)cc1O	112%	108%		
CCN(CC)C(=O)Oc1cc2oc3cc(O)c(OC)c(CC=C(C)C)c3c(=O)c2c(O)c1CC=C(C)C			Not Active	

Structure (SMILES)	Activity [1]	Activity [2]	Ki [3]	Ki ([3]; read-out: Ki)
O=c1cc(-c2ccc(O)cc2)oc2cc(O)cc(O)c12	84%	97.4%		
CC1(C)CC[C@]2(C)CC[C@]3(C)C(=CC[C@@H]4[C@@]5(C)[C@@H](O)C[C@H](O)C(C)(C)[C@@H]5[C@H](O)C[C@]43C)[C@@H]2C1	99%	98.6%		
COc1ccc(-c2cc(=O)c3c(O)cc(O[C@@H]4O[C@H](COC5OC[C@@H](O)[C@H](O)[C@H]5O)[C@@H](O)[C@H](O)[C@H]4O)cc3o2)cc1O (stereo partly drawn)	116%	104%		
COc1ccc(-c2oc3c(CC=C(C)C)c(O)cc(O)c3c(=O)c2O)cc1	94.6%	97.9%		
CC[C@H](CC[C@@H](C)[C@H]1CC[C@H]2[C@@H]3CC=C4C[C@@H](O)CC[C@]4(C)[C@H]3CC[C@]12C)C(C)C	98.8%	105%		
COc1ccc(C(=O)O[C@H]2[C@@H]3C=CO[C@@H](O[C@@H]4O[C@H](CO)[C@@H](O)[C@H](O)[C@H]4O)[C@@H]3[C@@]3(CO)O[C@@H]23)cc1OC	97.7%	107%		
C=C[C@]1(C)CC[C@@]2(C)C3=CCC[C@](C)(CO)[C@@H]3CC[C@@H]2C1	116%	106%		
CC(C)=CCC[C@](C)(O[C@@H]1O[C@H](CO[C@@H]2O[C@H](CO)[C@@H](O)[C@H](O)[C@H]2O)[C@@H](O)[C@H](O)[C@H]1O)[C@H]1CC[C@]2(C)[C@@H]1[C@H](O)C[C@@H]1[C@@]3(C)CC[C@H](O[C@@H]4O[C@H](CO)[C@@H](O)[C@H](O)[C@H]4O)C(C)(C)[C@@H]3CC[C@]12C	102%	122%		
CC1(C)CC[C@]2(C)CC[C@]3(C)C(=CC[C@@H]4[C@@]5(C)CC[C@H](O)C(C)(C)[C@@H]5[C@H](O)C[C@]43C)[C@@H]2C1	114%	102%		
C[C@H]1[C@H](C)CC[C@]2(C)CC[C@]3(C)C(=CC[C@@H]4[C@@]5(C)CC[C@H](O)C(C)(C)[C@@H]5CC[C@]43C)[C@H]12	112%	105%		
O=C(O)[C@H]1O[C@@H](Oc2cc3oc(-c4ccc(O)cc4)cc(=O)c3c(O)c2O)[C@H](O)[C@@H](O)[C@@H]1O	91.5%	88.8%		
CC1(C)CC[C@]2(C)CC=C3[C@]4(C)CC[C@H]5C(C)(C)[C@@H](O)CC[C@]5(C)[C@H]4CC[C@@]3(C)[C@@H]2C1	109%	106%		
C[C@H]1[C@H](C)CC[C@]2(C(=O)O)CC[C@]3(C)C(=CC[C@@H]4[C@@]5(C)CC[C@H](O)C(C)(C)[C@@H]5CC[C@]43C)[C@H]12	114%	102%		
CC1(C)CC[C@]2(C(=O)O)CC=C3[C@]4(C)CC[C@H]5C(C)(C)[C@@H](O)CC[C@]5(C)[C@H]4CC[C@@]3(C)[C@@H]2C1	113%	103%		
C=C1CC[C@@H]2[C@H]([C@H]3[C@H]1CC[C@]3(C)O)C2(C)C	107%	106%		
CC1(C)CC[C@]2(C)CC[C@]3(C)C(=CC[C@@H]4[C@@]5(C)[C@@H](O)C[C@H](O)C(C)(C)[C@@H]5CC[C@]43C)[C@@H]2C1	111%	99.2%		
CC[C@H](CC[C@@H](C)[C@H]1CC[C@H]2[C@@H]3CC=C4C[C@@H](O[C@@H]5O[C@H](CO)[C@@H](O)[C@H](O)[C@H]5O)CC[C@]4(C)[C@H]3CC[C@]12C)C(C)C	103%	94.6%		
C/C=C(/C)C(=O)O[C@H]1Cc2c(cc3oc(CO)cc(=O)c3c2O)OC1(C)C	108%	102%		
C[C@H]1[C@@H](O)CC[C@@H]2[C@]1(C)CC[C@H]1[C@@]2(C)CC[C@@]2(C)[C@@H]3CC(C)(C)CC[C@]3(C)CC[C@]12C	113%	109%		
O=C(O)c1cc(O)c(O)c(O)c1	103%	97.4%		

Structure (SMILES)	Activity [1]	Activity [2]	Ki [3]	Ki ([3]; read-out: Ki)
O=c1cc(-c2ccccc2)oc2cc(O)cc(O)c12	96.7%	97.6%		
CC1(C)CC[C@]2(C(=O)O)CC[C@]3(C)C(=CC[C@@H]4[C@@]5(C)CC[C@H](O)C(C)(C)[C@@H]5CC[C@]43C)[C@@H]2C1	117%	101%		
COc1c2c(cc3oc(C)cc(=O)c13)OC(C(C)(C)O[C@H]1O[C@@H](CO)[C@H](O)[C@@H](O)[C@@H]1O)C2 (stereo partly drawn)	108%	107%		
C=C1CC[C@@H]2[C@](C)(CCC[C@]2(C)C(=O)O)[C@H]1CCc1ccoc1	92.8%	100%		
CCCCCCCCCCCCC/C=C1/C(=O)O[C@H](C)[C@@H]1O	114%	111%		
COc1c2c(cc3oc(CO[C@@H]4O[C@H](CO)[C@@H](O)[C@H](O)[C@H]4O)cc(=O)c13)O[C@H](C(C)(C)O)C2	112%	96.8%		
CC(C)CCC[C@@H](C)[C@H]1CC[C@H]2[C@@H]3CC=C4C[C@@H](O)CC[C@]4(C)[C@H]3CC[C@]12C	96.3%	105%		
C/C=C(/C)C(=O)O[C@H]1Cc2c(cc3oc(C)cc(=O)c3c2O)OC1(C)C	105%	97.8%		
C=C(C)C(C)CC[C@@H](C)[C@H]1CC[C@@]2(C)[C@@H]3CC[C@H]4C(C)(C)C(=O)CC[C@]4(C)C3=CC[C@]12C (stereo partly drawn)	124%	106%		
Cc1cc(=O)c2c(O)c3c(cc2o1)OC(C)(C)[C@@H](O)C3	105%	98.2%		
CC(C)=CCc1c(O)c(CC=C(C)C)c2oc3c(O)ccc(O)c3c(=O)c2c1O	93.9%	89.9%		
COc1ccc(-c2oc3c(CC=C(C)C)c(O[C@@H]4O[C@H](CO)[C@@H](O)[C@H](O)[C@H]4O)cc(O)c3c(=O)c2O[C@@H]2O[C@@H](C)[C@H](O)[C@@H](O)[C@H]2O)cc1	104%	90.4%		
O=C1C[C@@H](c2ccc(O)cc2)Oc2cc(O)cc(O)c21	109%	102%		
O=C(O[C@H]1[C@@H]2C=CO[C@@H](O[C@@H]3O[C@H](CO)[C@@H](O)[C@H](O)[C@H]3O)[C@@H]2[C@@]2(CO)O[C@@H]12)c1ccc(O)c(O)c1	107%	88.3%		
CC(C)=CCc1c(O)c(CC=C(C)C)c2oc3c(O)cccc3c(=O)c2c1O	109%	92.8%		
O=c1cc(-c2ccc(O)cc2)oc2cc(O)c(O)c(O)c12	92%	89%		
C[C@H]1C(=O)CC[C@@H]2[C@]1(C)CC[C@H]1[C@@]2(C)CC[C@@]2(C)[C@@H]3CC(C)(C)CC[C@]3(C)CC[C@]12C	108%	104%		
COc1c2c(cc3oc(C)cc(=O)c13)OC(C(C)(C)O)C2 (stereo not drawn)	105%	103%		
